Structures are written as SMILES. Activity calls are given as the source filed them. No cut-off for these calls is given here.

For experiment [1], the target named is Protein cereblon (Homo sapiens, UniProt Q96SW2). As to the kind of experiment: Binding affinity to Cereblon in human Flp293T cells transfected with BRD4(BD2)-GFP fusion protein and mCherry reporter assessed as inhibition of dBET6-induced BRD4(BD2) degradation after 5 hrs fluorescence based analysis. The experiment is classed as cell-based, Flp-In-293. Summed up:
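Flp293T cells stably expressing BRD4_BD2-GFP plus mCherry reporter, seeded a day earlier in FluoroBrite DMEM/10% FBS; compounds in dose response co-dosed with 100 nM dBET6 (0.5% DMSO), 5 h. […] Lenalidomide positive control.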

In experiment [2] the target is T1, Protein cereblon/Eukaryotic translation initiation factor 4E (Homo sapiens) (UniProt P06730+Q96SW2). As to the kind of experiment: Protac activity at CRBN/eIF4E in human HEK293T cells assessed as induction of intracellular eIF4E degradation at 1 uM measured after 0.5 to 24 hrs by Western blot analysis. The experiment is classed as cell-based. To be noted: time 0.5-24 hrs. Summed up: (§1)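 HEK293T cells exposed either to 0.1-10 μM PROTAC for 24 h or to 1 μM PROTAC for 0.5 to 24 h, DMSO-treated cells alongside; eIF4E level assessed by immunoblotting.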

For experiment [3], the target named is T1, Protein cereblon/Eukaryotic translation initiation factor 4E (Homo sapiens). As to the kind of experiment: Protac activity at CRBN/eIF4E in human HEK293T cells assessed as induction of eIF4E ubiquitination at 1 uM in presence of 26S proteasome inhibitor, Bortezomib by Western blot analysis. The experiment is classed as cell-based. Summed up: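 HEK293T cells incubated with 1 μM PROTAC plus 100 nM bortezomib; eIF4E ubiquitination compared with bortezomib-alone and DMSO-treated cells.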

Experiment [4] shares this target. As to the kind of experiment: Protac activity at CRBN/eIF4E in human HEK293T cells assessed as induction of intracellular eIF4E degradation at 0.1 to 10 uM measured after 24 hrs by Western blot analysis. It counts as cell-based. To be noted: dose 0.1-10 µM. Summed up: as §1
For orientation: Immunoblotting shows a protein as a band on a membrane.

For experiment [5] the target is unchanged. Description: Protac activity at CRBN/eIF4E in human Kelly cells assessed as induction of eIF4E degradation by measuring downregulation of eIF4E protein expression at 1 uM measured after 5 hrs by proteomics analysis based LC-MS analysis. It counts as cell-based. Summed up:
(§2)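 Kelly cells given 1 μM compound or DMSO (biological triplicate) for 5 h; urea/EPPS pH 8.5 lysis, 100 μg protein reduced, alkylated, digested, TMT-labelled, high-pH reverse-phase fractionated into 96 fractions; LC-MS over a 190 min 9-32% acetonitrile gradient with MS3-based TMT quantification with real-time search; change relative to DMSO.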

Experiment [6] concerns the target Protein cereblon/Sal-like protein 4 (Homo sapiens) (UniProt Q96SW2+Q9UJQ4). Description: Protac activity at CRBN/SALL4 in human Kelly cells assessed as induction of SALL4 degradation by measuring downregulation of SALL4 protein expression at 1 uM measured after 5 hrs by proteomics analysis based LC-MS analysis. It counts as cell-based. In outline: as §2
Experiment [7] deals with Protein cereblon/Zinc finger protein 827 (Homo sapiens) (UniProt Q96SW2+Q17R98). As to the kind of experiment: Protac activity at CRBN/ZNF827 in human Kelly cells assessed as induction of ZNF827 degradation by measuring downregulation of ZNF827 protein expression at 1 uM measured after 5 hrs by proteomics analysis based LC-MS analysis. The experiment is classed as cell-based. Summed up: as §2

Experiment [8] has as its target Protein cereblon/Zinc finger protein 692 (Homo sapiens) (UniProt Q96SW2+Q9BU19). As to the kind of experiment: Protac activity at CRBN/ZNF692 in human Kelly cells assessed as induction of ZNF692 degradation by measuring downregulation of ZNF692 protein expression at 1 uM measured after 5 hrs by proteomics analysis based LC-MS analysis. The experiment is classed as cell-based. Summed up:
as §2

In experiment [9] the test system is MM1.S. As to the kind of experiment: Cytotoxicity against human MM1.S cells assessed as reduction in cell viability after 48 hrs by Cell specific bioluminescence imaging (CS-BLI) assay.
Experiment [10] concerns MCF7. Description: Cytotoxicity against human MCF7 cells assessed as reduction in cell viability after 72 hrs by Cell specific bioluminescence imaging (CS-BLI) assay. To be noted: MCF7, 72 h.
Experiment [11] has as its system MCF7. Description: Cytotoxicity against human MCF7 cells assessed as reduction in cell viability after 24 hrs by Cell specific bioluminescence imaging (CS-BLI) assay. To be noted: MCF7, 24 h.
Experiment [12] has as its system MM1.S. Description: Cytotoxicity against human MM1.S cells assessed as reduction in cell viability after 24 hrs by Cell specific bioluminescence imaging (CS-BLI) assay.
In experiment [13] the test system is MCF7. As to the kind of experiment: Cytotoxicity against human MCF7 cells assessed as reduction in cell viability after 48 hrs by Cell specific bioluminescence imaging (CS-BLI) assay. To be noted: MCF7, 48 h.
The subject of experiment [14] is MM1.S. Description: Cytotoxicity against human MM1.S cells assessed as reduction in cell viability after 72 hrs by Cell specific bioluminescence imaging (CS-BLI) assay.
The test system of experiment [15] is HeLa. Description: Cytotoxicity activity against human HeLa cells assessed as cell killing at 10 uM measured after 24 hrs by CellTiter Glo luminescence assay. It counts as functional. In outline: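 HeLa cells in 4.5 g/L glucose DMEM, 10% FBS, 1% pen/strep, 5x10³ cells/well; medium replaced 24 h post-seeding with drug-containing medium at equal DMSO. CellTiter-Glo luminescence read, normalized to DMSO control; at least two experiments, triplicates.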
(In general: In ATP-based viability assays light output follows the ATP content of the culture.)

T1 sequence (P06730 whole entry, looked up): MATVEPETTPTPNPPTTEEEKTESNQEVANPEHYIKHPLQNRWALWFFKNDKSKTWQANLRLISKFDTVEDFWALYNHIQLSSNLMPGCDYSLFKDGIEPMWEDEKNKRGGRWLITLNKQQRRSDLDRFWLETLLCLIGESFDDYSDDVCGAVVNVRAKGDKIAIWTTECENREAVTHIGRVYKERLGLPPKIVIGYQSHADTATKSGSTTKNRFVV
T1 sequence (Q96SW2 whole entry, looked up): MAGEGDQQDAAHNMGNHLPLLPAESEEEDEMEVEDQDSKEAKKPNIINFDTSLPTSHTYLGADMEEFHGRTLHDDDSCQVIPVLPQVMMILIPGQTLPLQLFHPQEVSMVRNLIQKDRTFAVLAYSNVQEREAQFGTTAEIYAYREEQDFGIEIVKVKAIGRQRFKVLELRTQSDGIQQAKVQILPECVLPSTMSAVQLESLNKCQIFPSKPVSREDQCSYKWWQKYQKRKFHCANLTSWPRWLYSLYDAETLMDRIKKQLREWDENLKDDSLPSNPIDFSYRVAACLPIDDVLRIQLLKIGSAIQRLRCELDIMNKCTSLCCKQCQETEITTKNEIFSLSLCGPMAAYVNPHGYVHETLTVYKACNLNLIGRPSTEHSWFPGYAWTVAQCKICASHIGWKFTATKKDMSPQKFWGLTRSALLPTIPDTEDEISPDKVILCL
Protein cereblon, sequence (Q96SW2 whole entry, the tested form may be a part): as the sequence (Q96SW2 whole entry, looked up) above
Protein cereblon/Zinc finger protein 827 (Homo sapiens), sequence (Q17R98 whole entry, looked up): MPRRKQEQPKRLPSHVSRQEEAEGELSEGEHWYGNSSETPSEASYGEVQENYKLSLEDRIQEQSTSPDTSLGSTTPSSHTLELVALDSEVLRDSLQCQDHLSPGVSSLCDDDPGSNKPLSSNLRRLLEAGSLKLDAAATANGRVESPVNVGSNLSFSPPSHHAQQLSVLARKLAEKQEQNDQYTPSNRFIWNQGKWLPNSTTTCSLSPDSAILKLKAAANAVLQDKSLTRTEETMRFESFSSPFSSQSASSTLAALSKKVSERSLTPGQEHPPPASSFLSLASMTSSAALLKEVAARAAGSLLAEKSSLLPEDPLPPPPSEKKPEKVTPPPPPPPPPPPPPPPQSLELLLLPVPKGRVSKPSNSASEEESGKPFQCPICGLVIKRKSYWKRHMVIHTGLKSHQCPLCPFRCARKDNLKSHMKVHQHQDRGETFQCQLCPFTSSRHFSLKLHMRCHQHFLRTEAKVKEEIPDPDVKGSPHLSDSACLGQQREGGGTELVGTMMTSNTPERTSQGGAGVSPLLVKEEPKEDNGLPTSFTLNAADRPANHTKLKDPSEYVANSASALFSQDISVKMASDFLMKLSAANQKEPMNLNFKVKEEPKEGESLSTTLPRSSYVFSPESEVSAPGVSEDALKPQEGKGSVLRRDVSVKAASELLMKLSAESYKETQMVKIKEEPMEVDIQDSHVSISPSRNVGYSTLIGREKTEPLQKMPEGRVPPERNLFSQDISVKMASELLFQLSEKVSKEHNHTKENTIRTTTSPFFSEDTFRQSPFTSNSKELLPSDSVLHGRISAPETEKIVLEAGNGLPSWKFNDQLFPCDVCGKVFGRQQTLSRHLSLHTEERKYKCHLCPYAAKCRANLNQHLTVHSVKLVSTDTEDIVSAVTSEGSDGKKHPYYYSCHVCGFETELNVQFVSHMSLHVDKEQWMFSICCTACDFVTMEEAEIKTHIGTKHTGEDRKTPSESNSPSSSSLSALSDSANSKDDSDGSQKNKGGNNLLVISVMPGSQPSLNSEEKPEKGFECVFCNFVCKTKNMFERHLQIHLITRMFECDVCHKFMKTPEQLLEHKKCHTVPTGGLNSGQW
Protein cereblon/Zinc finger protein 827 (Homo sapiens), sequence (Q96SW2 whole entry, looked up): as the sequence (Q96SW2 whole entry, looked up) above
Protein cereblon/Zinc finger protein 692 (Homo sapiens), sequence (Q96SW2 whole entry, looked up): as above
Protein cereblon/Zinc finger protein 692 (Homo sapiens), sequence (Q9BU19 whole entry, looked up): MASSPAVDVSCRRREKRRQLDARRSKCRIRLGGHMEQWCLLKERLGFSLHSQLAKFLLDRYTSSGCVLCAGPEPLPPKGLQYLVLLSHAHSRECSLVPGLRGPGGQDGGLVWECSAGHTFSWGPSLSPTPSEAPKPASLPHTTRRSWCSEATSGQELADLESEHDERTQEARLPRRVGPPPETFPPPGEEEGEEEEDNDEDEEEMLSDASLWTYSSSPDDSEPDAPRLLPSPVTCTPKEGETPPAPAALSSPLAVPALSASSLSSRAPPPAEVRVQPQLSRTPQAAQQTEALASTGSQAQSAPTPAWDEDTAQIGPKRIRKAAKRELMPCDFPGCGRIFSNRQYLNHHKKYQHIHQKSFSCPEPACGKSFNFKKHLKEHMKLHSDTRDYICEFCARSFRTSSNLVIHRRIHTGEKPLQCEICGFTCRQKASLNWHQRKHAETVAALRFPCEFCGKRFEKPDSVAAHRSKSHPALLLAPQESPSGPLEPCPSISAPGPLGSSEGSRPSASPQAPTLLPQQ
Protein cereblon/Sal-like protein 4 (Homo sapiens), sequence (Q96SW2 whole entry, looked up): as the sequence (Q96SW2 whole entry, looked up) above
Protein cereblon/Sal-like protein 4 (Homo sapiens), sequence (Q9UJQ4 whole entry, looked up): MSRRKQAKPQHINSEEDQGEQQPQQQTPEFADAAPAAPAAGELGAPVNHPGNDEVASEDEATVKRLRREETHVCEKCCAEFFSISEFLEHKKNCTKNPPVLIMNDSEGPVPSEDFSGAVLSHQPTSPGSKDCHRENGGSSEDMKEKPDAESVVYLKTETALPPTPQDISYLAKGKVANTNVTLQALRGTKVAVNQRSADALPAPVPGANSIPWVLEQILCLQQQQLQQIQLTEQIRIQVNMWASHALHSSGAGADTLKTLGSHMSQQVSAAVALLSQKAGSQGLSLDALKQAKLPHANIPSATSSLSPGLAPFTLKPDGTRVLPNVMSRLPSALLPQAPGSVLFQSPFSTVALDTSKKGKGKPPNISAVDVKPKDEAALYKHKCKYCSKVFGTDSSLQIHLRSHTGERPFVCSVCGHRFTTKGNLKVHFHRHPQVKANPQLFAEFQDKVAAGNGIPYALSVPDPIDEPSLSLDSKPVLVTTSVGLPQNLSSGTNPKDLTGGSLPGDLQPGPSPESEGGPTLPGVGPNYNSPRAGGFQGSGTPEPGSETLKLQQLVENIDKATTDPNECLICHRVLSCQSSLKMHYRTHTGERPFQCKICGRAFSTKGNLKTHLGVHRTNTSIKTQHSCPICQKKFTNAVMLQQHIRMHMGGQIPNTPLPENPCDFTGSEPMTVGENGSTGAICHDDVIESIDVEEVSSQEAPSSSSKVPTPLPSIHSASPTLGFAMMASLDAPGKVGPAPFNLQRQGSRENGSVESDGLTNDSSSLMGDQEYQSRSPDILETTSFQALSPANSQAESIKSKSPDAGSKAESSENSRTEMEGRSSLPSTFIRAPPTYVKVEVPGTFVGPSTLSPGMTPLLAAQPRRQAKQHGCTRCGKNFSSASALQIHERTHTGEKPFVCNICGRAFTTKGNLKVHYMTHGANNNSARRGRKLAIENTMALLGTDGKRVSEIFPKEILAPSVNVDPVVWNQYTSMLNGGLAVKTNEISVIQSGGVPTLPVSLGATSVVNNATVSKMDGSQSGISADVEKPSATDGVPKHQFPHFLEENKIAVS

With `C/C(=N\Nc1nc(-c2ccc(Cl)c(Cl)c2)c(CC(=O)NCCNc2cccc3c2C(=O)N(C2CCC(=O)NC2=O)C3=O)s1)C(=O)OCOC(=O)C(C)(C)C` (configuration not stated), the IC50 (in general, the concentration at which inhibition is half-maximal) in experiment [1] amounted to 20.7 µM. In addition, the result in experiment [2], in [3] and in experiment [4] was inactive.
On to `C/C(=N\Nc1nc(-c2ccc(-c3ccccc3)cc2)cs1)C(=O)NCCCCNc1cccc2c1C(=O)N(C1CCC(=O)NC1=O)C2=O` (configuration not stated), for which the IC50 in experiment [1] came to 1.6 µM. Also, the outcome in [5] was inactive. For the same molecule, the result in experiment [6], in experiment [7] and in experiment [8] was Active.
Turning to `O=C(O)C(Cc1ccccc1[N+](=O)[O-])=NNc1nc(-c2ccc(Cl)c(Cl)c2)cs1`, the IC50 was found to be 18.7 µM in [9]; 35.1 µM in [10]; 71.2 µM in experiment [11]; 22.6 µM in experiment [12]; 43.1 µM in experiment [13]; 15.6 µM in [14].
With `O=C1CCC(N2C(=O)c3cccc(NCCCCNC(=O)/C(=N\Nc4nc(-c5ccc(-c6ccccc6)cc5)cs4)c4ccccc4[N+](=O)[O-])c3C2=O)C(=O)N1` (configuration not stated), in experiment [1], the concentration for half-maximal inhibition (IC50) worked out at 13 µM.
As for `C/C(=N\Nc1nc(-c2ccc(-c3ccccc3)cc2)cs1)C(=O)NCCCNc1cccc2c1C(=O)N(C1CCC(=O)NC1=O)C2=O` (configuration not stated), the Activity in experiment [15] stood at 50%.
Regarding `O=C(COc1cccc2c1C(=O)N(C1CCC(=O)NC1=O)C2=O)NCCCCNC(=O)Cc1sc(N/N=C(\Cc2ccccc2[N+](=O)[O-])C(=O)O)nc1-c1ccc(Cl)c(Cl)c1` (configuration not stated), in experiment [1] (Flp-In-293), the result was inactive.
Take `C/C(=N\Nc1nc(-c2ccc(-c3ccccc3)cc2)cs1)C(=O)NCCNc1cccc2c1C(=O)N(C1CCC(=O)NC1=O)C2=O` (configuration not stated): the outcome in experiment [2], in [3] and in experiment [4] was inactive. In addition, the Activity in experiment [15] came out at 50%.

(Values after ChEMBL document CHEMBL4819099, “A biphenyl inhibitor of eIF4E targeting an internal binding site enables the design of cell-permeable PROTAC-degraders” (Eur J Med Chem, 2021).)
